Assay [1] deals with Sodium-dependent serotonin transporter (Rattus norvegicus, UniProt P31652). The assay can be described thus: Affinity for the displacement of [3H]paroxetine binding to serotonin transporter (SERT) in rat frontal cortex membranes. In kind it is cell membranes, Membrane. The method, boiled down:
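Displacement of 0.4 nM [3H]paroxetine in frontal cortex membranes (50 mg original wet weight) dissected from frozen Sprague-Dawley rat brains, using 7-10 analogue concentrations. Nonspecific binding was defined with 10 µM fluoxetine. Ki was obtained by nonlinear curve fitting and the Cheng-Prusoff equation. Values are mean ± SEM of ≥3 experiments, each in triplicate.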
(In general: In a radioligand displacement assay an active substance lowers the binding of a labelled ligand.)

In assay [2] the target is Sodium-dependent dopamine transporter (Rattus norvegicus, UniProt P23977). Nature of the assay: Inhibitory activity in displacing [125I]- RTI-55 binding to dopamine transporter in rat striatal membranes. In kind it is cell membranes, Striatum, Membrane. The method, boiled down: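 Nonspecific binding was defined with 1 µM WF-23. Curves were fitted by nonlinear regression, and IC50 is reported because binding at this transporter is multiphasic. Values are mean ± SEM of ≥3 experiments, each run in triplicate.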
Sodium-dependent dopamine transporter, sequence (P23977 whole entry): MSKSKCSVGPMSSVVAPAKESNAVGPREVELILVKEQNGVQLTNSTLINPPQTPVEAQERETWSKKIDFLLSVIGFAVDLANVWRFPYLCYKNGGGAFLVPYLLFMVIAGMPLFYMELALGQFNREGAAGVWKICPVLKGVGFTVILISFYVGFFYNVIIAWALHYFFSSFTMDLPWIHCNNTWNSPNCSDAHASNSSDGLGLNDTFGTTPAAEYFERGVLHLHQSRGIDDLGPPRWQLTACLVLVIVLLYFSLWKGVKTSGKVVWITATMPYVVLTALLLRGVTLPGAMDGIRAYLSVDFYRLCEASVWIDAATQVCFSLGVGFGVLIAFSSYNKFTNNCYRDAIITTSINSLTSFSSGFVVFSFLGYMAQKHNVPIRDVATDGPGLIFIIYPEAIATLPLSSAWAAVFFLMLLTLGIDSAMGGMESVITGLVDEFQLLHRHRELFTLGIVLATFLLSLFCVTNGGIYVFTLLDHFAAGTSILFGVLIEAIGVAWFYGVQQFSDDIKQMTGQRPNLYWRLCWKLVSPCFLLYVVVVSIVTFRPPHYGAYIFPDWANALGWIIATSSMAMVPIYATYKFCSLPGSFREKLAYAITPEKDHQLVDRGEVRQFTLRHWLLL

In assay [3] the target is Monoamine transporters; serotonin & dopamine (Rattus norvegicus) (UniProt P31652+P23977). Nature of the assay: SERT/DAT (serotonin transporter/dopamine transporter) binding potency ratio. In kind it is protein assay.
Monoamine transporters; serotonin & dopamine (Rattus norvegicus), sequence (P23977 whole entry, looked up): as the sequence (P23977 whole entry) above
Monoamine transporters; serotonin & dopamine (Rattus norvegicus), sequence (P31652 whole entry, looked up): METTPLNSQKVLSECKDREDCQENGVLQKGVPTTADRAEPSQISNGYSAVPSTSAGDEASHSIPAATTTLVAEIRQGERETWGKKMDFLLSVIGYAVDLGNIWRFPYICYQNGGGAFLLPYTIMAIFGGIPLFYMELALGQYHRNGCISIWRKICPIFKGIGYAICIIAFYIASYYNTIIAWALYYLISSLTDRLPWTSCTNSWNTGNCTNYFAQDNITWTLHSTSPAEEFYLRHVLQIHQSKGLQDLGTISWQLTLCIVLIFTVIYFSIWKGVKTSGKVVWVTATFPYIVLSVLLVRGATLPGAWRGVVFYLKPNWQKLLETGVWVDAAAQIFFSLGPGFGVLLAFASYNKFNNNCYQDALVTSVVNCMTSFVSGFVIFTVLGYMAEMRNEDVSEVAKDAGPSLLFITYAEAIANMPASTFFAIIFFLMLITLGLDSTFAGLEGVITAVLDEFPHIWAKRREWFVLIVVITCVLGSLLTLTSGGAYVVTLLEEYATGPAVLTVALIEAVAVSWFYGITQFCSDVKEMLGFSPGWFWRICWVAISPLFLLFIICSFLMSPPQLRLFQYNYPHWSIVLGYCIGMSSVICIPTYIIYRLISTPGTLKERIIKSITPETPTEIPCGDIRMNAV
The target of assay [4] is Norepinephrine transporter (Rattus norvegicus, UniProt Q9WTR4). The assay can be described thus: Affinity for the displacement of [3H]paroxetine binding to norepinephrine transporter (NET) in rat frontal cortex membranes. The format is cell membranes, Membrane.
Norepinephrine transporter, sequence (Q9WTR4 whole entry): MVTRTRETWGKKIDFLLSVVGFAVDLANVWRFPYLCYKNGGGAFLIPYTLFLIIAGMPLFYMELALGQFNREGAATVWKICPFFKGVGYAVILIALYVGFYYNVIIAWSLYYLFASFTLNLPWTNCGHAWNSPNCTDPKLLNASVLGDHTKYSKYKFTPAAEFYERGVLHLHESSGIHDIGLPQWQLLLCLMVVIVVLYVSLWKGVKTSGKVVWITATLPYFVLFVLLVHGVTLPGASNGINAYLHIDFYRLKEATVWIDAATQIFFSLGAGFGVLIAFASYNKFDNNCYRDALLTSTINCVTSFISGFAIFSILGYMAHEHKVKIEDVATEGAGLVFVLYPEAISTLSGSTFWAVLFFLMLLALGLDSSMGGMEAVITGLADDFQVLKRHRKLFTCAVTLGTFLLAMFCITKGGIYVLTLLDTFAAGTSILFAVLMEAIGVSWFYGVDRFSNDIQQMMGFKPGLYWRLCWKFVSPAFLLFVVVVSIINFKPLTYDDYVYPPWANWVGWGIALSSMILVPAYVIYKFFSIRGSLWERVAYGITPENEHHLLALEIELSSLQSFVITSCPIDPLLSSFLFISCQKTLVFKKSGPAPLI

Sodium-dependent serotonin transporter, sequence (P31652 whole entry): as the sequence (P31652 whole entry, looked up) above

Regarding `CC(=O)C1C(c2cccc3ccccc23)CC2CCC1N2C` (stereo in doubt; form 1) [listing 1 of 2 here], affinity in assay [1] was put at a Ki of 217 nM. In assay [2], this compound gave an IC50 of 97 nM.

As to `CCC(=O)C1C(c2ccc(C)cc2)CC2CCC1N2C` (configuration not stated), in assay [3], the Potency ratio was 0.06. The compound further yielded a Ki in assay [4] of 65 nM.

`CCC(=O)C1C(c2ccc3ccccc3c2)CC2CCC1N2C` (stereo in doubt) [listing 1 of 2 here]: the Potency ratio in assay [3] stood at 0.15.

On to `C=C(C)c1c(OC)ccc2cc(C3CC4CCC(C3C(=O)CC)N4C)ccc12` (configuration not stated), for which the figures for the Ki in assay [1] and in assay [4] were 88 nM and 2330 nM, respectively. Further, in assay [3], the Potency ratio was 0.5. In assay [2], this compound returned an IC50 of 45 nM.

Regarding `CCC(=O)C1C2CCC(CC1c1ccc3ccccc3c1)N2` (configuration not stated), the Ki in assay [1] is 0.23 nM; in assay [4] it was 2.05 nM. Also, the Potency ratio in assay [3] came to 0.13. Besides, the IC50 in assay [2] amounted to 0.03 nM.

In the case of `CCC(=O)C1C(c2ccc3c(I)c(OC)ccc3c2)CC2CCC1N2C` (configuration not stated), the values for the Ki in assay [1] and in assay [4] were 2.27 nM and 781 nM, respectively. Besides, the Potency ratio in assay [3] came to 0.6. Also, the IC50 in assay [2] amounted to 1.31 nM.

Regarding `CCC(=O)C1C(c2cccc3ccccc23)CC2CCC1N2C` (configuration not stated), in assay [3], the Potency ratio worked out at 0.3. Also, the Ki in assay [4] worked out at 49 nM.

For `CCC(=O)C1C(c2ccc3c(C(C)=O)c(OC)ccc3c2)CC2CCC1N2C` (configuration not stated), the Ki in assay [1] amounted to 15.8 nM; in assay [4], 498 nM. Besides, the Potency ratio in assay [3] came to 0.8. This compound displayed an IC50 in assay [2] of 12.6 nM.

`CC(=O)C1C(c2cccc3ccccc23)CC2CCC1N2C` (stereo in doubt; form 2) [listing 1 of 2 here] showed a Ki in assay [4] of 165 nM.

`CCC(=O)C1C(c2ccc3cc(I)ccc3c2)CC2CCC1N2C` (configuration not stated) had a Ki in assay [1] of 0.37 nM. Besides, in assay [3], the Potency ratio was found to be 1. Further, in assay [2], the 50% inhibitory concentration (IC50) was found to be 0.35 nM.

`CCC(=O)C1C(c2ccc3ccc(I)cc3c2)CC2CCC1N2C` (configuration not stated) returned a Ki in assay [1] of 0.47 nM. In addition, the Potency ratio in assay [3] came to 0.5. Further, the IC50 in assay [2] worked out at 0.45 nM.

Consider `CCC(=O)C1C(c2ccc(CC)c3ccccc23)CC2CCC1N2C` (configuration not stated), for which the Ki was 175 nM in assay [1] and 4770 nM in assay [4]. In assay [3], the Potency ratio was 0.7. The IC50 in assay [2] came out at 75.1 nM.

In assay [1], `CCC(=O)C1C(c2ccc3cc(C(C)C)ccc3c2)CC2CCC1N2C` (configuration not stated) displayed a Ki of 1.97 nM. The Potency ratio in assay [3] stood at 0.2. This compound also yielded an IC50 in assay [2] of 0.39 nM.

`CCC(=O)C1C(c2ccc3cc(OC)ccc3c2)CC2CCC1N2C` (configuration not stated) returned an inhibition constant Ki in assay [1] of 2.24 nM. Moreover, the Potency ratio in assay [3] came to 0.05. In assay [2], the IC50 came out at 0.13 nM.

For the compound `CC(=O)C1C(c2ccc3ccccc3c2)CC2CCC1N2C` (configuration not stated), in assay [3], the Potency ratio was 1.2. The same compound came in with a Ki in assay [4] of 4.9 nM. This compound also registered an IC50 in assay [2] of 1.27 nM.

In the case of `CCC(=O)C1C(c2ccc3ccccc3c2)CC2CCC1N2C` (stereo in doubt; 8), the Potency ratio in assay [3] came out at 0.3.

Turning to `CCC(=O)C1C(c2ccc3cc(CC)ccc3c2)CC2CCC1N2C` (configuration not stated), the Ki in assay [1] came out at 0.38 nM; in assay [4] it was 27.7 nM. Besides, in assay [3], the Potency ratio was found to be 0.4. The same compound returned an IC50 in assay [2] of 0.15 nM.

Consider `CC(C)C(=O)C1C(c2ccc3ccccc3c2)CC2CCC1N2C` (configuration not stated), for which the values for the Ki in assay [1] and in assay [4] were 2.08 nM and 37.6 nM, respectively. For the same compound, the Potency ratio in assay [3] amounted to 0.12. Moreover, the IC50 in assay [2] stood at 0.25 nM.

Take `CCC(=O)C1C(c2ccc(C)c3ccccc23)CC2CCC1N2C` (configuration not stated): the Ki in assay [1] was 8.99 nM; in assay [4], 163 nM. In assay [3], the Potency ratio stood at 3. The compound further gave an IC50 in assay [2] of 25.1 nM.

In the case of `CCC(=O)C1C(c2ccc3c(CC)c(OC)ccc3c2)CC2CCC1N2C` (configuration not stated), the Ki in assay [1] worked out at 7.55 nM; in assay [4] it was 3360 nM. The Potency ratio in assay [3] was found to be 4.1. The compound further registered an IC50 in assay [2] of 30.8 nM.

Take `CC(=O)C1C(c2cccc3ccccc23)CC2CCC1N2C` (stereo in doubt; form 1) [listing 2 of 2 here]: in assay [3], the Potency ratio stood at 0.45.

For the compound `CCC(=O)C1C(c2ccc3ccccc3c2)CC2CCC1N2C` (stereo in doubt) [listing 2 of 2 here], the Ki came out at 16.4 nM in assay [1] and 68 nM in assay [4]. In assay [2], this compound showed an IC50 of 2.51 nM.

For `CC(=O)C1C(c2cccc3ccccc23)CC2CCC1N2C` (stereo in doubt; form 2) [listing 2 of 2 here], in assay [3], the Potency ratio was found to be 0.4.

Take `CCC(=O)C1C(c2ccc(C(C)C)c3ccccc23)CC2CCC1N2C` (configuration not stated): the Ki is 136 nM in assay [1] and over 10000 nM in assay [4]. Moreover, the Potency ratio in assay [3] was 2. Further, the half-inhibitory concentration (IC50) in assay [2] worked out at 225 nM.

`CCC(=O)C1C(c2ccc3c([N+](=O)[O-])c(OC)ccc3c2)CC2CCC1N2C` (configuration not stated) came in with a Ki in assay [1] of 15 nM. Also, the Potency ratio in assay [3] came out at 10. The IC50 in assay [2] was 148 nM.

As usually defined, the Ki is the dissociation constant of the complex between target and ligand, obtained from inhibition or displacement. Read a high Ki as weaker binding. As a reminder, the IC50 is the midpoint of a concentration-inhibition curve. A low value points to higher potency.
